In brackets after ≈: the same amount, converted by molar mass.
Tests used:
[1] = biological target: T1, Peroxisome proliferator-activated receptor alpha (Homo sapiens, UniProt Q07869); assay: Transactivation of human GAL4-fused PPARalpha LBD expressed in African green monkey COS7 cells co-expressing 5Gal4 pGL3 TK Luc after overnight incubation by luciferase reporter gene assay; format: cell-based
T1 sequence (Q07869 whole entry): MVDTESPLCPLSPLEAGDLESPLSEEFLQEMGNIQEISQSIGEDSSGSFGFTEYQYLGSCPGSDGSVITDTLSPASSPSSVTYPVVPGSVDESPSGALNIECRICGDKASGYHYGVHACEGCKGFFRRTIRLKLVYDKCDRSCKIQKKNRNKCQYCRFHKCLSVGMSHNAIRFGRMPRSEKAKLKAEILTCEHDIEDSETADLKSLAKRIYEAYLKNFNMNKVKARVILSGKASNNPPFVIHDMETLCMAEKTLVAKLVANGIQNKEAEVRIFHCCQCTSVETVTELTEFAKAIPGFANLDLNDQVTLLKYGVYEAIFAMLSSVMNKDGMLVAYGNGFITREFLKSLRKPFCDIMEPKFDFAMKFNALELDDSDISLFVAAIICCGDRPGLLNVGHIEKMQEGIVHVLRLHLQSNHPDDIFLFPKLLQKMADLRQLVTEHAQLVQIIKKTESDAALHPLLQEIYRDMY
Summary of the method: (§1)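 Cell-based Gal-4 transactivation assay in COS-7 cells transfected with PPARα, PPARδ or PPARγ ligand-binding domain. EC50 and Emax were derived, with Emax as maximum activation in percent of control. EC50s are means of at least two independent experiments performed in triplicate.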

[2] = biological target: T2, Peroxisome proliferator-activated receptor alpha (Homo sapiens) (UniProt Q07869); assay: Transactivation of human GAL4-fused PPARalpha LBD expressed in African green monkey COS7 cells co-expressing 5Gal4 pGL3 TK Luc after overnight incubation by luciferase reporter gene assay relative to fenofibric acid; format: cell-based; summary of the method: as §1
T2 sequence (whole entry): T1 sequence (Q07869 whole entry)

[3] = biological target: T3, Peroxisome proliferator-activated receptor delta (Homo sapiens) (UniProt Q03181); assay: Transactivation of human GAL4-fused PPARdelta LBD expressed in African green monkey COS7 cells co-expressing 5Gal4 pGL3 TK Luc after overnight incubation by luciferase reporter gene assay relative to GW501516; format: cell-based; summary of the method: as §1
T3 sequence (whole entry): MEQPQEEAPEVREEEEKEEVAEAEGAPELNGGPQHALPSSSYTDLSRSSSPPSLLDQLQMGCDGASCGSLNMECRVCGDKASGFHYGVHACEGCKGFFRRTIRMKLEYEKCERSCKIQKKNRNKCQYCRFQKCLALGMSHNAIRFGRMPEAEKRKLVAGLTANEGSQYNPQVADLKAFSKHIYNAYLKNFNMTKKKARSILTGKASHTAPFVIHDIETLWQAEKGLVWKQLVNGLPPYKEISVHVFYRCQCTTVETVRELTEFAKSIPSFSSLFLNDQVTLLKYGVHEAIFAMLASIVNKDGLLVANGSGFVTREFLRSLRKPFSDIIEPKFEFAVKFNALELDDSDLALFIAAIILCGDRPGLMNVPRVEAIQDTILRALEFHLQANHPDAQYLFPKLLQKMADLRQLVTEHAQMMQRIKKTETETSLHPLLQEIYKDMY

[4] = biological target: T4, Peroxisome proliferator-activated receptor gamma (Homo sapiens, UniProt P37231); assay: Transactivation of human GAL4-fused PPARgamma LBD expressed in African green monkey COS7 cells co-expressing 5Gal4 pGL3 TK Luc after overnight incubation by luciferase reporter gene assay; format: cell-based; summary of the method: as §1
T4 sequence (P37231 whole entry): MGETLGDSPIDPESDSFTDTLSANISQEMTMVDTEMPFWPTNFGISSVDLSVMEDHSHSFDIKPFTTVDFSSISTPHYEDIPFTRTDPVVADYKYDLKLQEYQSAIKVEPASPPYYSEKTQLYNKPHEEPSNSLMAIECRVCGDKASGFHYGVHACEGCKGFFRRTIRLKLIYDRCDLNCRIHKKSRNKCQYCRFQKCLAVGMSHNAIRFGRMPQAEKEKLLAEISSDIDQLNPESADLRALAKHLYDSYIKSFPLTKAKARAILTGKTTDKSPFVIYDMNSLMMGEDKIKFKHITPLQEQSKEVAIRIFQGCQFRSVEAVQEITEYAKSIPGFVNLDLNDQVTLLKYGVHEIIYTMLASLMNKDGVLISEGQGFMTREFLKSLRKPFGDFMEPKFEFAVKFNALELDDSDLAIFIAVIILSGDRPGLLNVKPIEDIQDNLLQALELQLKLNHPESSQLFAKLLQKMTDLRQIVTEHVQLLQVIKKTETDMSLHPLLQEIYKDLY

[5] = biological target: T5, Peroxisome proliferator-activated receptor gamma (Homo sapiens) (UniProt P37231); assay: Transactivation of human GAL4-fused PPARgamma LBD expressed in African green monkey COS7 cells co-expressing 5Gal4 pGL3 TK Luc after overnight incubation by luciferase reporter gene assay relative to rosiglitazone; format: cell-based; summary of the method: as §1
T5 sequence (whole entry): T4 sequence (P37231 whole entry)

[6] = biological target: T6, Peroxisome proliferator-activated receptor delta (Homo sapiens, UniProt Q03181); assay: Transactivation of human GAL4-fused PPARdelta LBD expressed in African green monkey COS7 cells co-expressing 5Gal4 pGL3 TK Luc after overnight incubation by luciferase reporter gene assay; format: cell-based; summary of the method: as §1
T6 sequence (Q03181 whole entry): T3 sequence (whole entry)

[7] = Apparent permeability from apical to basolateral side in human Caco2 cells at 10 uM after 2 hrs by LC-MS/MS analysis; format: ADME, cell-based, Caco-2; details: Caco-2
[8] = Apparent permeability from basolateral to apical side in human Caco2 cells at 10 uM after 2 hrs by LC-MS/MS analysis; format: ADME, cell-based, Caco-2; details: caco-2, 2 h, 10 µM
[9] = Efflux ratio of apparent permeability in human Caco2 cells at 10 uM after 2 hrs by LC-MS/MS analysis; format: ADME, cell-based, Caco-2; details: Caco-2
[10] = Aqueous solubility in fasted state simulated intestinal fluid; format: physicochemical

COc1ccc(S(=O)(=O)n2c(CCCC(=O)O)cc3cc(Cl)ccc32)cc1
EC50 [1]: 419 nM | Emax [2]: 26% | Emax [3]: < 20% | EC50 [4]: 72 nM | Emax [5]: 25%

Cc1ccc2c(c1)cc(CCCC(=O)O)n2S(=O)(=O)c1ccccc1
EC50 [1]: 1300 nM | Emax [2]: 46% | EC50 [6]: > 5000 nM | Emax [3]: 45% | EC50 [4]: 284 nM | Emax [5]: 38%

COc1cccc(S(=O)(=O)n2c(CCCC(=O)O)cc3cc(Cl)ccc32)c1
EC50 [1]: 305 nM | Emax [2]: 40% | EC50 [6]: 1230 nM | Emax [3]: 43% | EC50 [4]: 72 nM | Emax [5]: 48%

Nc1nc2ccc(S(=O)(=O)n3c(CCCC(=O)O)cc4cc(Cl)ccc43)cc2s1
EC50 [1]: 1260 nM | Emax [2]: 57% | EC50 [6]: 919 nM | Emax [3]: 82% | EC50 [4]: 41 nM | Emax [5]: 74%

COc1ccc(S(=O)(=O)n2c(CCCC(=O)O)cc3cc(C(F)(F)F)ccc32)cc1
EC50 [1]: 764 nM | Emax [2]: 55% | EC50 [6]: 1260 nM | Emax [3]: 24% | EC50 [4]: 82 nM | Emax [5]: 38%

O=C(O)CCCc1cc2cc(Cl)ccc2n1S(=O)(=O)c1ccc2ccccc2c1
Emax [2]: < 20% | Emax [3]: < 20% | EC50 [4]: 35 nM | Emax [5]: 34%

O=C(O)CCCc1cc2cc(C(F)(F)F)ccc2n1S(=O)(=O)c1ccc(OC(F)(F)F)cc1
EC50 [1]: 1960 nM | Emax [2]: 40% | EC50 [6]: 2100 nM | Emax [3]: 28% | EC50 [4]: 573 nM | Emax [5]: 32%

Nc1nc2ccc(S(=O)(=O)n3c(CCCC(=O)O)cc4cc(Cl)ccc43)cc2o1
EC50 [1]: > 5000 nM | Emax [2]: 44% | EC50 [6]: 1390 nM | Emax [3]: 66% | EC50 [4]: 378 nM | Emax [5]: 52%

O=C(O)CCCc1cc2cc(C(F)(F)F)ccc2n1S(=O)(=O)c1ccc2ncsc2c1
EC50 [1]: 1620 nM | Emax [2]: 82% | EC50 [6]: 1120 nM | Emax [3]: 79% | EC50 [4]: 147 nM | Emax [5]: 70%

O=C(O)CCCc1cc2cc(C(F)(F)F)ccc2n1S(=O)(=O)c1ccc(Cl)cc1
EC50 [1]: 2820 nM | Emax [2]: 45% | EC50 [6]: 1650 nM | Emax [3]: 38% | EC50 [4]: 629 nM | Emax [5]: 36%

O=C(O)CCCc1cc2cc(Cl)ccc2n1S(=O)(=O)c1ccc2nc[nH]c2c1
EC50 [1]: > 5000 nM | Emax [2]: 43% | EC50 [6]: > 5000 nM | Emax [3]: 20% | EC50 [4]: > 5000 nM | Emax [5]: 42%

CC(=O)CC(c1ccccc1)c1c(O)c2ccccc2oc1=O (stereo unspecified) [WARFARIN]
Papp A→B at 2 h, 10 µM [7]: 39.8 ×10⁻⁶ cm/s | Papp [8]: 0.7 ×10⁻⁶ cm/s | efflux ratio at 2 h, 10 µM [9]: 0.02 | solubility [10]: 56 µM (≈ 17.3 µg/mL)

COc1ccccc1S(=O)(=O)n1c(CCCC(=O)O)cc2cc(C(F)(F)F)ccc21
EC50 [1]: > 5000 nM | Emax [2]: 35% | Emax [3]: < 20% | EC50 [4]: 1250 nM | Emax [5]: 35%

O=C(O)CCCCc1cc2cc(Cl)ccc2n1S(=O)(=O)c1ccccc1
Emax [2]: < 20% | Emax [3]: < 20% | Emax [5]: < 20%

Cc1nc2cc(S(=O)(=O)n3c(CCCC(=O)O)cc4cc(Cl)ccc43)ccc2s1
EC50 [1]: 2360 nM | Emax [2]: 22% | EC50 [6]: 1100 nM | Emax [3]: 20% | EC50 [4]: 175 nM | Emax [5]: 39%

O=C(O)CCCc1cc2cc(C(F)(F)F)ccc2n1S(=O)(=O)c1cccc(Cl)c1
EC50 [1]: 2420 nM | Emax [2]: 70% | EC50 [6]: 2030 nM | Emax [3]: 21% | EC50 [4]: 256 nM | Emax [5]: 49%

Cc1cccc(S(=O)(=O)n2c(CCCC(=O)O)cc3cc(Cl)ccc32)c1
EC50 [1]: 1250 nM | Emax [2]: 59% | EC50 [6]: 1350 nM | Emax [3]: 42% | EC50 [4]: 75 nM | Emax [5]: 46%

Cc1nc2ccc(S(=O)(=O)n3c(CCCC(=O)O)cc4cc(Cl)ccc43)cc2s1
Emax [2]: < 20% | EC50 [6]: 441 nM | Emax [3]: 27% | EC50 [4]: 11 nM | Emax [5]: 36%

CC(C)(CCc1cc2cc(Cl)ccc2n1S(=O)(=O)c1ccccc1)C(=O)O
EC50 [1]: 160 nM | Emax [2]: 90% | Emax [3]: < 20% | EC50 [4]: 910 nM | Emax [5]: 32%

Cc1ccc(S(=O)(=O)n2c(CCCC(=O)O)cc3cc(Cl)ccc32)cc1
EC50 [1]: > 5000 nM | Emax [2]: 36% | EC50 [6]: 1080 nM | Emax [3]: 29% | EC50 [4]: 277 nM | Emax [5]: 30%

O=C(O)CCCc1cc2cc(C(F)(F)F)ccc2n1S(=O)(=O)c1cccc(OC(F)(F)F)c1
EC50 [1]: 2760 nM | Emax [2]: 50% | EC50 [6]: 1140 nM | Emax [3]: 23% | EC50 [4]: 201 nM | Emax [5]: 39%

O=C(O)CCCc1cc2cc(Cl)ccc2n1S(=O)(=O)c1ccc2c(c1)OCO2
EC50 [1]: 790 nM | Emax [2]: 77% | EC50 [6]: 977 nM | Emax [3]: 43% | EC50 [4]: 71 nM | Emax [5]: 45%

O=C(O)CCCc1cc2cc(Cl)ccc2n1S(=O)(=O)c1ccc2nsnc2c1
EC50 [1]: > 5000 nM | Emax [2]: 81% | EC50 [6]: > 5000 nM | Emax [3]: 35% | EC50 [4]: 153 nM | Emax [5]: 67%

O=C(O)CCCc1cc2cc(C(F)(F)F)ccc2n1S(=O)(=O)c1ccccc1Cl
EC50 [1]: > 5000 nM | Emax [2]: 104% | Emax [3]: < 20% | EC50 [4]: > 5000 nM | Emax [5]: 45%

COc1cccc(S(=O)(=O)n2c(CCCC(=O)O)cc3cc(C(F)(F)F)ccc32)c1
EC50 [1]: 1160 nM | Emax [2]: 37% | EC50 [6]: 1610 nM | Emax [3]: 28% | EC50 [4]: 65 nM | Emax [5]: 46%

O=C(O)CCCc1cc2cc(Cl)ccc2n1S(=O)(=O)c1cccc2ccccc12
EC50 [1]: 901 nM | Emax [2]: 67% | Emax [3]: < 20% | EC50 [4]: 265 nM | Emax [5]: 36%

CN1CCOc2ccc(S(=O)(=O)n3c(CCCC(=O)O)cc4cc(Cl)ccc43)cc21
EC50 [1]: 410 nM | Emax [2]: 113% | EC50 [6]: 697 nM | Emax [3]: 54% | EC50 [4]: 16 nM | Emax [5]: 48%

O=C(O)CCCc1cc2cc(C(F)(F)F)ccc2n1S(=O)(=O)c1ccccc1
EC50 [1]: 1200 nM | Emax [2]: 48% | EC50 [6]: > 5000 nM | Emax [3]: 49% | EC50 [4]: 417 nM | Emax [5]: 50%

O=C(O)COCc1cc2cc(Cl)ccc2n1S(=O)(=O)c1ccccc1
Emax [2]: < 20% | Emax [3]: < 20% | Emax [5]: < 20%

COc1ccc2c(c1)cc(CCCC(=O)O)n2S(=O)(=O)c1ccccc1
Emax [2]: < 20% | Emax [3]: < 20% | Emax [5]: < 20%

Reference: ChEMBL document CHEMBL4020830, “Design, Synthesis, and Evaluation of a Novel Series of Indole Sulfonamide Peroxisome Proliferator Activated Receptor (PPAR) α/γ/δ Triple Activators: Discovery of Lanifibranor, a New Antifibrotic Clinical Candidate” (J Med Chem, 2018)
